Bioassay records: PubChem, several laboratories
This excerpt belongs to a sample that is enriched for hits.
MMP13 inh – human MMP13 inhibitors, primary screen, biochemical, FRET peptide cleavage. Collagenase 3 (Homo sapiens), P45452. MMP-13 fTHP FRET cleavage, Mca fluorescence. inhibition, % at 4 µM. hit rate 0.07% among 65,000. AID 570, 2006;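 active = inhibition above the mean of compound-free control plate wells plus 3 SD, cut at about 14% in these data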;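 also: 0% = DMSO wells and 100% = wells with reference MMP-13 inhibitor after basal subtraction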
hDAT+cocaine – changed hDAT dopamine uptake under cocaine IC80, either direction, primary screen, cocaine antagonist project, cell-based, LLC-PK1 hDAT, [14C]-dopamine uptake, MLSMR; LLC-PK1 hDAT cells, [14C]-dopamine uptake with cocaine IC80; actives deviate in either direction; B-score at 10 µM; hit rate 1.3% among 110,000; Sodium-dependent dopamine transporter (Homo sapiens), Q01959; AID 449768, 2010;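 active = Z score or B-score, a plate-position-corrected score, falls beyond the plate's 99.7% confidence bounds, in either direction; inactive = both scores lie inside the 99.7% bounds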;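 also: scored against the spread of the other compound wells on the same plate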
Target sequence (Q01959 whole entry, looked up): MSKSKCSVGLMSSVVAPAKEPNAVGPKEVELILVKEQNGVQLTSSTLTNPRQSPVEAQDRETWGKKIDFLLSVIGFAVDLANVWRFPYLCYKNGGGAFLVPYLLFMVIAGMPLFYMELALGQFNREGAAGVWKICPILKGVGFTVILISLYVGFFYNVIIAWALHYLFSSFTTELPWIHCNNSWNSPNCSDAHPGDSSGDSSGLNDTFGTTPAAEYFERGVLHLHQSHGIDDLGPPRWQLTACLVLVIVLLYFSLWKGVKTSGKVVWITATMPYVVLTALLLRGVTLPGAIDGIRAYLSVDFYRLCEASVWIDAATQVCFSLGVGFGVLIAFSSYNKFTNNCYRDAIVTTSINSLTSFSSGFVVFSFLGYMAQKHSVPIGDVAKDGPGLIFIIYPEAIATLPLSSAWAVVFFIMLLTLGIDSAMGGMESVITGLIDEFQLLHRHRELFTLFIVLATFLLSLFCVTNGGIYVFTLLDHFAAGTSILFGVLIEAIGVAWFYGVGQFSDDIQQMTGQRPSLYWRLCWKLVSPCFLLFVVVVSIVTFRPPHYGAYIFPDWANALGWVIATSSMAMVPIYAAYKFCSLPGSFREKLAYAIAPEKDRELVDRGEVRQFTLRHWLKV
D1 mod – D1 CRE-luciferase signal change, two-sided – cell-based, HEK293 D1, dopamine EC30, D1 allosteric modulator project, primary screen. D(1A) dopamine receptor (Homo sapiens), P21728. dopamine EC30 potentiation; actives deviate in either direction. B-score at 10 µM. hit rate 5.9% among 58,000;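 active = luminescence count or its row- and column-corrected plate score outside the 99.7% band of the plate's sample wells, on either side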
Calb biofilm kill – clotrimazole potentiators killing Candida biofilms, primary screen, with clotrimazole, Alamar Blue; AID 834, 2007; inhibition, % at 6 µM; hit rate 0.14% among 85,000; C. albicans biofilm + clotrimazole;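 active = inhibition above 20%; inactive = inhibition below 20%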;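 also: preformed 24 hr biofilms exposed to compound for 48 hr; 0% = biofilm without compound and 100% = blank killed by clotrimazole plus chlorhexidine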
AP complement – alternative complement pathway inhibitors, primary screen, biochemical, ELISA, human serum, orthogonally pooled compounds. LPS-coated ELISA, C3 deposition; tested in compound mixtures. inhibition, % at 5 µM. hit rate 0.08% among 62,000. AID 1235, 2008;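 active = inhibition above 30% in each of the two pooled mixtures holding the compound, so the lower value exceeds 30%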;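 also: 0% = serum in Mg-EGTA without compound and 100% = EDTA serum blank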
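Test system: human serum alternative complement pathway, C3 deposition on LPS-coated wells; also added: Plate-bound LPS; doses: 5 µM per compound in ten-compound mixtures; schedule: 1 h at 37 °C; detection: Anti-C3 ELISA, OD 450 nm; evaluation: percent inhibition of C3 deposition onto LPS; repeats: two pool placements per compound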
Active calls of the source: *; . = no result given.

SMILES	MMP13 inh	hDAT+cocaine	D1 mod	Calb biofilm kill	AP complement
Clc1ccccc1OCCCCN1CCCC1	-1	-0.29	-1.5	1	0
CCN(CC)C(=O)CC(c1ccc2c(c1)OCO2)c1c(OC)cc(OC)c2ccc(=O)oc12 (stereo unspecified)	.	2.7*	.	.	.
O=C(c1cc2ccccc2oc1=O)N(Cc1cccs1)Cc1ccccc1Cl	.	2.5*	.	6	.
CN(C(=O)c1ccc2c(c1)OCO2)C1(C(=O)NC2CCCC2)CCCCC1	-1	-1.1	-0.51	-3	10
C=CCN1C(=O)C(CC(=O)Nc2ccccc2)SC1=Nc1ccc(S(N)(=O)=O)cc1 (stereo unspecified)	.	-1.1	.	.	.
CCCc1cc2c(=O)c(-c3ccc4c(c3)OCCO4)coc2cc1OC(=O)c1ccco1	.	-0.6	.	11	.
COc1ccc(-c2csc(NC(CO)c3nc4ccccc4n3CCOCCO)n2)cc1 (stereo unspecified)	.	1.9	.	.	.
O=C(NCCCn1ccnc1)C(Cc1ccc([N+](=O)[O-])cc1)N1C(=O)c2ccccc2C1=O (stereo unspecified)	.	-0.75	.	7	.
CCOC(=O)c1cc2c(=O)n3cccc(C)c3nc2n(CCCOC)c1=NC(=O)c1cccnc1	-375	-0.12	.	.	6
O=C(O)c1cc(C(F)(F)F)nc2c(C(F)(F)F)cccc12	.	-0.0099	.	.	.
Cc1sc2nc(SCc3nc(-c4ccccc4)no3)n(-c3ccccc3)c(=O)c2c1C	.	1.7	.	.	.
O=C(Nc1cccc2ccccc12)c1ccc(Cn2cc(Cl)cn2)cc1	.	0.11	.	.	.
C/C(Cl)=C\Cn1c(NCCc2ccccc2)nc2c1c(=O)n(C)c(=O)n2C	0	-1.1	-3.1*	1	6
CC(C)Cn1cnc2c(c(-c3ccccc3)c(-c3ccccc3)n2Cc2ccco2)c1=N	.	-0.18	.	11	.
Cn1cc(S(=O)(=O)CC(=O)Nc2ccc3c(c2)OCCO3)c2ccccc21	4	1.6	0.11	23*	12
COc1cc(O)c(C(CCN2CCCC(C)C2)c2ccc3c(c2)OCO3)c(OC)c1 (stereo unspecified)	.	0.27	.	.	.
CCOC(=O)N1CCN(c2ncnc3c2[nH]c2ccc(OC)cc23)CC1	-110	3.5*	1.2	9	3
O=C(Cc1cccs1)N1CCN(c2ccccn2)CC1	-17	0.32	-4.5*	7	17
Cc1[nH]nc(SCC(=O)N2CCC(C)CC2)c1[N+](=O)[O-]	.	0.11	.	6	.
CCCn1cnc2c1c(=O)n(CCCCC(C)=O)c(=O)n2C	.	0.16	.	.	.
O=S(=O)(c1cc(Cl)ccc1Cl)N1CC2CCCN2c2ccc(C(F)(F)F)cc21 (stereo unspecified)	.	0.38	.	.	.
COc1ccc(C2N(c3ccccn3)C(=O)C3CCCN32)c(OC)c1 (stereo unspecified)	5	-1	-0.11	1	0
c1ccc(-c2noc(-c3ccncc3)n2)nc1	4	-0.038	-1.2	2	-7
CCN(CC)C(=O)CSc1nc2ccccc2c(=O)n1-c1ccccc1OC	4	1.9*	.	6	19
O=C(Nc1cccs1)Nc1ccccc1Cl	0	0.098	-0.26	4	3
SMILES	MMP13 inh	hDAT+cocaine	D1 mod	Calb biofilm kill	AP complement
CCOC(=O)c1oc2ccccc2c1CN1CCN(c2ccccc2)CC1	0	-0.74	-0.32	9	11
Cc1ccc(S(=O)(=O)NCC(C)NS(=O)(=O)c2ccc(C)cc2)cc1 (stereo unspecified)	2	-8.2*	-0.017	2	-16
CCOC(=O)C(NC(C)=O)(OCc1ccc(F)cc1)C(F)(F)F (stereo unspecified)	-4	0.63	-5.7*	-4	8
O=C1C=C(c2ccccc2)OC2(CCCC2)O1	0	0.29	3.2	4	4
Cc1cc(C)c2c(N)c(C(=O)Nc3nccs3)sc2n1	-30	-0.77	-6.6*	11	8
NC(=O)C1CCN(c2ncnc3c(-c4ccccc4)nsc23)CC1	1	-7.2*	-0.39	8	-16
CCn1c(=S)sc2nc(C)sc21	0	0.38	13*	4	12
CCCCNc1ncnc2c1cnn2-c1ccccc1	-1	1.5	-3.6*	-1	6
CCOC(=O)CCn1nnc(N)n1	2	-0.066	-4.2*	5	-3
COc1cc(/C=N/NC(=O)COc2ccc(Cl)cc2)ccc1OS(=O)(=O)c1ccc(C)cc1	.	-8.3*	.	.	.
CCCCCC(=O)NC(NC(=S)Nc1ccc(S(N)(=O)=O)cc1)C(Cl)(Cl)Cl (stereo unspecified)	.	-3.6*	.	.	.
COCCNC(=O)C1CCC(Cn2c(=S)[nH]c3ccccc3c2=O)CC1 (stereo unspecified)	0	-7.6*	1.1	0	-2
O=C(CC(c1ccco1)C1CCCCC1=O)c1ccccc1 (stereo unspecified)	.	-0.065	.	-2	.
COc1ccccc1-c1nnc2sc(C3CCCCC3)nn12	1	1.8*	.	5	.
COC(=O)C1=C[C@@H](C(=O)OC)[C@@H]2C3=C(C(=O)[C@@]2(C)NC(=O)c2ccccc2)[C@H](C)n2c(=O)n(C)c(=O)n2[C@@H]3C1	.	-0.054	.	.	.
COc1cccc(OC)c1C(=O)OCC(=O)Nc1ccc(OC(F)(F)F)cc1	.	1.1	.	.	.
CCCNC(=O)NC(C)C12CC3CC(CC(C3)C1)C2 (stereo unspecified)	.	-0.4	.	6	.
CN(C)CCCN(C(=O)c1cccs1)c1nc(-c2ccccc2)cs1	-6	1.4	-4.8*	2	8
CCN(CC)C(=O)CC(c1ccc(N(C)C)cc1)c1c(OC)cc(OC)c2ccc(=O)oc12 (stereo unspecified)	.	0.95	.	.	.
CCOC(=O)c1c(C)[nH]c(C(=O)COC(=O)C2(C)CC2(Cl)Cl)c1C (stereo unspecified)	.	-0.39	.	6	.
C=CCOC(=O)C1=C(C)NC(=O)NC1c1ccc(OC(=O)c2ccco2)c(OC)c1 (stereo unspecified)	6	1.3	-5.4*	6	2
Cc1ccc(CN2CC34C=CC(O3)C(C(=O)NCc3ccc5c(c3)OCO5)C4C2=O)cc1 (stereo unspecified)	-3	-8.1*	.	-1	0
COc1ccc(C2CC(c3ccccc3C)n3nc(N)nc3N2)cc1 (stereo unspecified)	-12	0.084	-0.011	0	11
O=C(NC1CC2CCC1C2)C1CCN(S(=O)(=O)c2ccc(-c3nn[nH]n3)cc2)CC1 (stereo unspecified)	-3	-0.34	-0.84	15	31*
CCOC(=O)C(=CNc1cc(C)nn1-c1ccccc1)C(=O)OCC	.	2.2*	.	0	.
SMILES	MMP13 inh	hDAT+cocaine	D1 mod	Calb biofilm kill	AP complement
CCOC(=O)C1=C(O)/C(=C\c2ccc(CNC(=O)C(=O)Nc3ccc(C)c(C)c3)o2)N=C1C	.	.	.	69*	.
COc1cccc(-n2nc(-c3ccnn3-c3ccc(C)cc3)c(=O)n(C)c2=O)c1	.	-0.81	.	2	.
N#CCCCSc1nnc(-c2ccc(Cl)cc2)n1-c1ccccc1	-1	-8.6*	1.3	2	-3
CCOC(=O)c1oc2ccc(CNC(C)(C)C)c(Cl)c2c1C	.	-0.026	.	-3	.
CCOC(=O)N1CCN(C(c2cccc(OC)c2)c2sc3nc(C)nn3c2O)CC1 (stereo unspecified)	1	0.24	-6.8*	2	5
O=C(OCc1ccc(Cl)cc1Cl)c1cccnc1Cl	.	-8.6*	.	9	.
CCS(=O)(=O)N1CCN(S(=O)(=O)c2ccccc2)CC1	.	-9.6*	.	3	.
CC1(C)CC(=O)C=C(NCc2ccc(Cl)c(Cl)c2)C1	.	-1.5	.	.	.
CC(Sc1nnc(N)s1)C(=O)Nc1ccc(N2CCOCC2)cc1 (stereo unspecified)	.	0.24	.	-1	.
CCOC(=O)c1c(NC(=O)c2ccc(Br)o2)sc(C)c1CC	1	1.1	0.84	-4	5
CCOC(=O)c1c(C)nc2sc3c(c2c1-c1ccc(OC)cc1)NC(c1ccc(OC)cc1)NC3=O (stereo unspecified)	.	-0.14	.	.	.
